The subject of series [1] is SH-SY5Y. The experiment in a line: Cytotoxicity against human SH-SY5Y cells assessed as cell viability at 10 uM after 24 hrs by MTT assay (reference value: […] +/- 11.7 %). It counts as functional. Conditions: read-out: Activity. For orientation: Tetrazolium assays rely on reduction of a dye to a coloured formazan, in cell work by metabolically active cells.
In series [2] the test system is SH-SY5Y. As to the kind of experiment: Cytotoxicity against human SH-SY5Y cells assessed as reduction in cell viability at 1 to 10 uM after 24 hrs by neutral red uptake assay. Type of series: functional, cell-based. In a few lines: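 SH-SY5Y cells grown to confluence over 3 days and exposed 24 h to compound at 1 and 10 μM in serum-free medium, with a 0.1% DMSO vehicle control. Neutral red 50 μg/mL added for 2 h at 37 °C. Dye extracted with ethanol/water (1:1) containing 5% acetic acid and read at 540 nm. Uptake expressed as % of control.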

For series [3], the system named is SH-SY5Y. As to the kind of experiment: Cytotoxicity against human SH-SY5Y cells assessed as reduction in cell viability at 1 uM after 24 hrs by MTT assay. It counts as functional, cell-based.
The test system of series [4] is SH-SY5Y. As to the kind of experiment: Cytotoxicity against human SH-SY5Y cells assessed as cell viability at 1 uM after 24 hrs by MTT assay (reference value: […] +/- 11.7 %). Type of series: functional. The settings on record: read-out: Activity.
The target of series [5] is T1, Amine oxidase [flavin-containing] B (Homo sapiens, UniProt P27338).
T1 sequence (P27338 whole entry): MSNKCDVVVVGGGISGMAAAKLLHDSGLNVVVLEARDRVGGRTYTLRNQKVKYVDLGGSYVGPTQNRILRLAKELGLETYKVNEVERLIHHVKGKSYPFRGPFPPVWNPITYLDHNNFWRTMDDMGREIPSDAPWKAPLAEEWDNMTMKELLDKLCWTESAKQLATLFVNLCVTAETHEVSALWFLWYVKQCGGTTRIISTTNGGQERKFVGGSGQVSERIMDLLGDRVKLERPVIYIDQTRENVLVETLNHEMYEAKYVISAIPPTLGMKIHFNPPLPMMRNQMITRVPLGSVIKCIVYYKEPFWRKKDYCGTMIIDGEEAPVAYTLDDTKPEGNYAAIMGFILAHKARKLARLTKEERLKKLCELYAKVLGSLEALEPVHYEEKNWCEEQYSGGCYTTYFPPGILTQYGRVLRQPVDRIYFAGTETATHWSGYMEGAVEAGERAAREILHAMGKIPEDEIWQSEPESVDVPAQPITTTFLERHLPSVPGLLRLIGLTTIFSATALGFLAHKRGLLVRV
The experiment in a line: biochemical. It counts as cell-based, BTI-TN-5B1-4.

Series [6] addresses T2, Amine oxidase [flavin-containing] A (Homo sapiens, UniProt P21397).
T2 sequence (P21397 whole entry): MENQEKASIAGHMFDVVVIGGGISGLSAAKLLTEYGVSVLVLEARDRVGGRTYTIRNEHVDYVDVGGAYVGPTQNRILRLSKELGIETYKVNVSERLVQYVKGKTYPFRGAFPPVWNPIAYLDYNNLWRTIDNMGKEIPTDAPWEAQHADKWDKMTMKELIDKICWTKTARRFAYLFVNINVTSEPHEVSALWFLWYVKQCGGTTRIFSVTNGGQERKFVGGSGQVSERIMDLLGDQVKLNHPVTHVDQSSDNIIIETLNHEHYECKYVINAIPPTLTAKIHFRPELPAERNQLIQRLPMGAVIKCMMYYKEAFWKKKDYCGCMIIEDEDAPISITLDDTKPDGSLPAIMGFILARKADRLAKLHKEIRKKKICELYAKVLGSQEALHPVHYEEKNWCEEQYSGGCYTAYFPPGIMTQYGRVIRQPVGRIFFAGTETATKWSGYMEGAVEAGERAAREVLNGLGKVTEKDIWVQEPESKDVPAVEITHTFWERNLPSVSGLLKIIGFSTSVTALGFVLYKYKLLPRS
The experiment in a line: Inhibition of human microsomal MAO-A expressed in recombinant baculovirus infected insect BTI-TN-5B1-4 cells assessed as reduction in H2O2 production using p-tyramine as substrate after 15 mins by fluorescence assay.

Series [7] concerns the target T2, Amine oxidase [flavin-containing] A. As to the kind of experiment: Inhibition of human microsomal MAO-A expressed in recombinant baculovirus infected insect BTI-TN-5B1-4 cells assessed as reduction in H2O2 production at 10 uM using p-tyramine as substrate after 15 mins by fluorescence assay.
For a further series, the species on record is Homo sapiens. The experiment in a line: Selectivity index, ratio of IC50 for human microsomal MAO-A expressed in recombinant baculovirus infected insect BTI-TN-5B1-4 cells to IC50 for human microsomal MAO-B expressed in recombinant baculovirus infected insect BTI-TN-5B1-4 cells.
Series [8] addresses T2, Amine oxidase [flavin-containing] A. The experiment in a line: Inhibition of human microsomal MAO-A expressed in recombinant baculovirus infected insect BTI-TN-5B1-4 cells assessed as reduction in H2O2 production at 100 uM using p-tyramine as substrate after 15 mins by fluorescence assay.
For series [9], the target named is T1, Amine oxidase [flavin-containing] B. The experiment in a line: Reversible inhibition of human microsomal MAO-B expressed in recombinant baculovirus infected insect BTI-TN-5B1-4 cells assessed as increase in residual enzyme activity at 40 nM after 60 mins. Conditions: bti-tn-5b1-4, 1 h, 0.04 µM.

From ChEMBL document CHEMBL4477205, “Discovery of New Chemical Entities for Old Targets: Insights on the Lead Optimization of Chromone-Based Monoamine Oxidase B (MAO-B) Inhibitors” (J Med Chem, 2016) come the findings set out here.

Each structure is given as a SMILES string. The source made the active and inactive calls. The calls are words filed in the database; no cut-off is given here.

In general, IC50 refers to the concentration needed to halve the response being measured.

Take `Cc1ccc(NC(=O)c2coc3ccccc3c2=O)cc1C`: the viability at 10 µM in the series on SH-SY5Y [1] amounted to 74.5%. Besides, the result in the series on SH-SY5Y [2] and in the series with SH-SY5Y [3] was inactive.

For `O=C(Nc1cccc(Cl)c1)c1coc2ccccc2c1=O`, the viability at 10 µM in the series with SH-SY5Y [1] came to 43.7%. For the same compound, the viability at 1 µM in the series with SH-SY5Y [4] came out at 64.3%. Further, the outcome in the series on SH-SY5Y [2] was inactive.

Turning to `O=C(Nc1cc(Cl)c(Cl)c(Cl)c1)c1coc2ccccc2c1=O`, the IC50 entry in [5] (bti-tn-5b1-4) and in series [6] was “Nd(Insoluble)” throughout.

In the case of `O=C(Nc1ccc(Cl)c(Cl)c1)c1coc2ccccc2c1=O`, the IC50 entry in series [5] (bti-tn-5b1-4) and in [6] was “Nd(Insoluble)” in each case.

Turning to `O=C(Nc1ccc(O)cc1)c1coc2ccccc2c1=O`, the half-maximal inhibitory concentration (IC50) in series [5] (read-out: IC50) turned out to be 1380 nM. The INH entry in series [7] is “Not Active”. Also, in the series listed under Homo sapiens, the Ratio IC50 is above 7.2.

`O=C(Nc1ccc(S)cc1)c1coc2ccccc2c1=O`: the IC50 entry in series [5] (bti-tn-5b1-4) and in series [6] was “Nd(Insoluble)” in each case.

With `C[C@H](NCc1ccc(OCc2cccc(F)c2)cc1)C(N)=O` [SAFINAMIDE], the INH result in [8] is reported as “Not Active”. In addition, the “inhibition (INH)” value in [9] was “Active”.
